The text below walks through data of ChEMBL document CHEMBL2163245 (J Med Chem, 2012).

In one assay the target is T1, Potassium voltage-gated channel subfamily KQT member 2 (Homo sapiens, UniProt O43526). Put plainly: Antagonist activity at KCNQ2 expressed in CHO cells incubated for 3 mins by automated patch clamp assay. The format is functional, cell-based. A general note: The patch-clamp technique gives a direct electrical read-out from membranes.
T1 sequence (O43526 whole entry): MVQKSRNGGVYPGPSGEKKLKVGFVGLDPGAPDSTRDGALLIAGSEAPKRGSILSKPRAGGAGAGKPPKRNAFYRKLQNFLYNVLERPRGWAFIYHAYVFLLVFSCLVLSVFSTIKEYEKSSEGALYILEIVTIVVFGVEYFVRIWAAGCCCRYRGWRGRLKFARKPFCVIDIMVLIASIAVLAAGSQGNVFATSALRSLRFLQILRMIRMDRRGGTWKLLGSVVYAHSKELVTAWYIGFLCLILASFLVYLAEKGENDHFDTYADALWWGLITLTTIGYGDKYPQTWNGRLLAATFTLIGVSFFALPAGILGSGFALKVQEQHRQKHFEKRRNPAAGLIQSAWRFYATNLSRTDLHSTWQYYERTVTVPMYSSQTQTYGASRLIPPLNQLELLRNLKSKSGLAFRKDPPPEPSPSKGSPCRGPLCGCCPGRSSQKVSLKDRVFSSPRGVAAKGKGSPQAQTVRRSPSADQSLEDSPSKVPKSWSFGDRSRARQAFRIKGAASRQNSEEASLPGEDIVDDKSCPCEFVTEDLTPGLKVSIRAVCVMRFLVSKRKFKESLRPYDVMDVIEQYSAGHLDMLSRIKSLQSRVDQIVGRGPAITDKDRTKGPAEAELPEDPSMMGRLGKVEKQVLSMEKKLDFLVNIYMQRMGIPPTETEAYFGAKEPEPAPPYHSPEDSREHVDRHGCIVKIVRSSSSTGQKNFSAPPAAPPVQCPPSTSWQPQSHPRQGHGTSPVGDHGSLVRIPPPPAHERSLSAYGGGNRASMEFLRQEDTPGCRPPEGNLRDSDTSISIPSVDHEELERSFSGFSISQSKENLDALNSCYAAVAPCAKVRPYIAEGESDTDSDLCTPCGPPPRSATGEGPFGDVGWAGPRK
As to `CCC(C(=O)Nc1ccccc1N1CCCCCC1)c1ccccc1` (racemic), the IC50 (in general, the concentration at which inhibition is half-maximal) is more than 30 µM.
On the same count and under the same terms, next, `O=C(Nc1ccccc1N1CCCC1)C(c1ccccc1)C1CC1` (racemic): 3.5 µM; `CC(C(=O)Nc1ccccc1N1CCCC1)c1ccccc1` (racemic): 0.26 µM.
On the same count and under the same terms, the result for `CCC(C(=O)Nc1ccccc1N1C(=O)CCC1=O)c1ccccc1` (racemic) reads more than 30 µM.
The molecule `CCCC(C(=O)Nc1ccccc1N1CCCC1)c1ccccc1` (racemic) returned a half-maximal inhibitory concentration (IC50) of 0.32 µM.
As for `CCC(C(=O)Nc1ccccc1N1CCCC1)c1ccccc1` (racemic), the IC50 was 0.163 µM.
Regarding `CC(C)CC(C(=O)Nc1ccccc1N1CCCC1)c1ccccc1` (racemic), the IC50 was found to be 2.22 µM. Against the preceding molecule, the IC50 is about 14-fold higher.
On the same count and under the same terms, the result for `CCC(C(=O)Nc1ccc(N2CCCC2)cc1)c1ccccc1` (stereo unspecified) reads 0.21 µM.
As to `O=C(Nc1ccccc1N1CCCC1)C1(c2ccccc2)CC1`, the IC50 was more than 30 µM.
With `CCC(C(=O)Nc1ccccc1N1CCCC1)c1ccc(OC)c(OC)c1` (racemic), the midpoint of inhibition, the IC50, lay at 20.2 µM. In other words, the double-digit micromolar range.
For `O=C(Nc1ccccc1N1CCCC1)C1CCc2ccccc21` (racemic), the IC50 was 0.33 µM.
`CC(C)(C(=O)Nc1ccccc1N1CCCC1)c1ccccc1`: the IC50 is more than 30 µM.
Regarding `CCC(C(=O)Nc1cccc(N2CCCC2)c1)c1ccccc1` (racemic), the IC50 was more than 30 µM.
In the case of `CCC(C(=O)Nc1ccccc1N1CCCC1)c1ccc(F)c(F)c1` (racemic), 0.17 µM corresponded to half-maximal inhibition (IC50).
As for `CCC(C(=O)Nc1ccccc1-n1cccc1)c1ccccc1` (racemic), the IC50 stood at 5.27 µM.
On the same count and under the same terms, next, `CCC(C(=O)Nc1ccccc1N(C)CC)c1ccccc1` (racemic): more than 30 µM; `CCC(C(=O)Nc1ccccc1N1CCCC1)c1ccc(OC)cc1` (racemic): 0.38 µM; `CCC(C(=O)Nc1ccccc1Cl)c1ccccc1` (racemic): 15 µM.
On the same count and under the same terms, the result for `CCC(C(=O)Nc1ccccc1N1CCOCC1)c1ccccc1` (racemic) reads 12.7 µM; that for `O=C(Nc1ccccc1N1CCCC1)C1CCOc2ccccc21` (racemic), more than 30 µM.
`CCC(C(=O)Nc1ccccc1N1CCCC1)c1ccc(Cl)c(Cl)c1` (racemic): inhibition was half-maximal at 0.47 µM (IC50).
On the same count and under the same terms, next, `CCC(C(=O)Nc1ccccc1N1CCCC1)c1ccccc1Cl` (racemic): 3.31 µM; `CCC(C(=O)Nc1ccccc1-n1ccnc1)c1ccccc1` (racemic): more than 30 µM; `CCC(C(=O)N(C)c1ccccc1N1CCCC1)c1ccccc1` (racemic): more than 30 µM.

The target in the next assay is T1, Potassium voltage-gated channel subfamily KQT member 2. Put plainly: Agonist activity at KCNQ2 expressed in CHO cells incubated for 3 mins by automated patch clamp assay. It is filed as functional, cell-based. The procedure, abridged: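 Ionworks Quattro population patch clamp on CHO cells stably expressing KCNQ2, 7,000 cells/well in extracellular solution (mM: 137 NaCl, 4 KCl, 1 MgCl2, 1.8 CaCl2, 10 HEPES, 10 glucose, pH 7.4), amphotericin B (50 μg/ml) perforation. Held -90 mV, 2,000 ms step to -10 mV; steady-state current at pulse end before and 3 min after compound; % change versus pre-compound current. Cells >100 pA and seal >30 MΩ only.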
For the molecule `O=C(Cc1ccc(Cl)c(Cl)c1)Nc1ccccc1N1CCCC1`, it took 1070 nM to reach a half-maximal effect (EC50).
Turning to `O=C(Cc1cccc(Cl)c1)Nc1ccccc1N1CCCCCC1`, the EC50 (as a rule, the concentration needed to bring the measured effect to its halfway point) is more than 30000 nM.
`O=C(Cc1cccc(Cl)c1)Nc1ccccc1N1CCCCC1` displayed an EC50 of 7090 nM.
On the same count and under the same terms, the result for `CCN(C)c1ccccc1NC(=O)Cc1cccc(Cl)c1` reads more than 30000 nM; that for `O=C(Cc1cccc(Cl)c1)Nc1ccc(N2CCCC2)cc1`, 8660 nM; that for `CN(Cc1ccccc1)c1ccccc1NC(=O)Cc1cccc(Cl)c1`, more than 30000 nM.
On the same count and under the same terms, next, `O=C(Cc1cccc(Cl)c1)Nc1cccc(N2CCCC2)c1`: 1020 nM; `O=C(Cc1cccc(Cl)c1)Nc1ccccc1-n1cccc1`: 12300 nM; `O=C(Nc1ccccc1N1CCCC1)C(F)c1ccccc1` (stereo unspecified): 990 nM.
On the same count and under the same terms, next, `CCC(C(=O)Nc1ccccc1-n1c(C)ccc1C)c1ccccc1` (racemic): more than 30000 nM; `O=C(Cc1cccc(Cl)c1)Nc1ccccc1N1CCOCC1`: more than 30000 nM.
Consider `O=C(Cc1cccc(F)c1)Nc1ccccc1N1CCCC1`, for which the half-maximal effective concentration (EC50) amounted to 490 nM.
In turn, `COc1ccc(CC(=O)Nc2ccccc2N2CCCC2)cc1` had an EC50 of 1750 nM.
The same measure, in the same setting: the result for `O=C(Cc1cccc(Cl)c1)Nc1ccccc1N1CCCC1` reads 170 nM.
`O=C(Cc1ccccc1)Nc1ccccc1N1CCCC1` showed an EC50 of 743 nM.
On to `CN(C(=O)Cc1ccccc1)c1ccccc1N1CCCC1`, for which the EC50 is more than 30000 nM.
On to `O=C(Cc1cccc(C(F)(F)F)c1)Nc1ccccc1N1CCCC1`, for which the EC50 worked out at 350 nM. In other words, the sub-micromolar range.
